Columns and labels:
[1] = system: Mycobacterium tuberculosis; assay: Antimicrobial activity against Mycobacterium tuberculosis H37Rv at 50 ug/ml assessed as reduction of relative light units; type: functional; set-up: scale not given: the % may be the effect or the level left
Method in brief: (§1)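 Luciferase reporter phage assay on M. tuberculosis H37Rv. Bacteria (McFarland No.2 suspension) in G7H9, with or without compound, incubated 72 h at 37 °C; two drug-free controls per sample. Phage phAE129 with CaCl2 added, then 4 h at 37 °C. D-luciferin (0.3 mM, citrate pH 4.5) added; RLU read after 10 s integration, duplicate readings averaged. Percent RLU reduction versus control; repeated if control mean RLU <1000.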

[2] = system: Mycobacterium tuberculosis; assay: Antimicrobial activity against Mycobacterium tuberculosis H37Rv at 100 ug/ml assessed as reduction of relative light units; type: functional; set-up: scale not given: the % may be the effect or the level left; method in brief: as §1

SMILES | Activity [1] | Activity [2]
COc1ccccc1/C=C/C(=O)c1cccc([N+](=O)[O-])c1 | 84.16% | 97.94%
CN(C)c1ccc(/C=C/C(=O)c2ccc(Cl)cc2Cl)cc1 | 31.55% | 33.8%
COc1ccc(C(=O)/C=C/c2ccc(SC)cc2)cc1 | 7.36% | 17.38%
COc1ccccc1/C=C/C(=O)c1ccc([N+](=O)[O-])cc1 | 94.3% | 98.15%
CSc1ccc(/C=C/C(=O)c2ccc(C)cc2)cc1 | 16.88% | 51.59%
CSc1ccc(/C=C/C(=O)c2ccccc2O)cc1 | 68.41% | 90.52%
O=C(/C=C/c1ccccc1)c1ccccc1 [CHALCONE] | 41.93% | 50.64%
CSc1ccc(/C=C/C(=O)c2ccc(Cl)cc2Cl)cc1 | 0% | 0%
CSc1ccc(/C=C/C(=O)c2ccc(Cl)cc2)cc1 | 24.06% | 48.83%
COc1ccc(/C=C/C(=O)c2cccc([N+](=O)[O-])c2)cc1OC | 64.61% | 89.27%
CN(C)c1ccc(/C=C/C(=O)c2ccccc2)cc1 | 70.02% | 70.18%
CSc1ccc(/C=C/C(=O)c2cccc(O)c2)cc1 | 31.59% | 98.86%
COc1ccc(/C=C/C(=O)c2cccc([N+](=O)[O-])c2)c(OC)c1 | 92.19% | 96.45%
COc1ccc(/C=C/C(=O)c2ccccc2)cc1 [4-METHOXY CHALCONE] | 58.75% | 65.08%
COc1ccccc1/C=C/C(=O)c1ccccc1 | 66.07% | 72.98%
COc1ccc(/C=C/C(=O)c2ccc(Cl)cc2Cl)cc1OC | 0% | 12.17%
CSc1ccc(/C=C/C(=O)c2cccc([N+](=O)[O-])c2)cc1 | 0% | 0%
COc1ccc(/C=C/C(=O)c2ccc(C)cc2)cc1 | 60.24% | 98.52%
CSc1ccc(/C=C/C(=O)c2ccccc2)cc1 | 46.29% | 66.51%
COc1ccc(/C=C/C(=O)c2cccc(O)c2)cc1 | 98.9% | 99.04%
COc1cc(/C=C/C(=O)c2ccccc2)cc(OC)c1OC | 43.16% | 63.9%
CSc1ccc(/C=C/C(=O)c2ccc([N+](=O)[O-])cc2)cc1 | 30.95% | 48.06%
CSc1ccc(/C=C/C(=O)c2ccc(Br)cc2)cc1 | 0% | 21.87%
CSc1ccc(/C=C/C(=O)c2ccc(O)cc2)cc1 | 29.25% | 55.16%
CN(C)c1ccc(/C=C/C(=O)c2cccc([N+](=O)[O-])c2)cc1 | 90.06% | 96.22%

From ChEMBL document CHEMBL1139140, “Synthesis, antimycobacterial activity evaluation, and QSAR studies of chalcone derivatives” (2007)
